# Source: ChEMBL document CHEMBL2375270, “Structure-based design, SAR analysis and antitumor activity of PI3K/mTOR dual inhibitors from 4-methylpyridopyrimidinone series” (Bioorg Med Chem Lett, 2013)
# Test system: not listed separately
# Assay: Volume of distribution at steady state in rat
# Format: ADME, organism-based
# Conditions: in vivo, read-out: Vdss; call rule not given here
row,SMILES,Vd
1,COc1ncc(-c2cc3c(C)nc(N)nc3n([C@H]3CC[C@H](OCO)CC3)c2=O)cc1F,4.08 L/kg

# Test system: not listed separately
# Assay: Oral bioavailability in rat
# Format: ADME, organism-based
# Conditions: in vivo
row,SMILES,bioavailability
1,COc1ncc(-c2cc3c(C)nc(N)nc3n([C@H]3CC[C@H](OCO)CC3)c2=O)cc1F,79%

# Test system: not listed separately
# Assay: Toxicity against nu/nu mouse
# Format: organism-based
# Conditions: in vivo
# Outline: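 Tolerability assessed in mice bearing U87 xenografts during tumour growth inhibition studies. Groups received vehicle or 1, 3 or 10 mg/kg. Plasma free drug levels and AKT phosphorylation were sampled at 1 h and 24 h in the top-dose group.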
row,SMILES,MTD
1,COc1ncc(-c2cc3c(C)nc(N)nc3n([C@H]3CC[C@H](OCO)CC3)c2=O)cc1F,10 mg/kg

# Test system: Plasma
# Assay: Drug metabolism in human plasma assessed as formation of glucuronide conjugate at 8 mg, po qd for 21 days by HPLC analysis
# Format: ADME, organism-based
# Conditions: in vivo, 504 h
# Outline: (§1)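 Human plasma came from patients given 8 mg once daily in a clinical dose-escalation study. Metabolites were profiled from the total ion chromatogram. Peaks were assigned by retention time and molecular ion (m/z) against reference standards and parent drug.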
row,Drug metabolism,SMILES
1,Active,COc1ccc(-c2cc3c(C)nc(N)nc3n([C@H]3CC[C@H](OCCO)CC3)c2=O)cn1 [PF-04691502]

# Test system: not listed separately
# Assay: Permeability across dog RRCK cells
# Format: ADME, cell-based, Canis lupus familiaris, MDCKII-LE
# Conditions: MDCK, read-out: permeability
row,SMILES,Papp
1,Cc1nc(N)nc2c1cc(-c1cn[nH]c1)c(=O)n2[C@H]1CC[C@@H](OCC(N)=O)CC1,0.151 ×10⁻⁶ cm/s
2,Cc1nc(N)nc2c1cc(-c1cnc3ccccc3c1)c(=O)n2[C@H]1CC[C@@H](OCO)CC1,41.6 ×10⁻⁶ cm/s
3,Cc1nc(N)nc2c1cc(-c1cnc3ccccc3c1)c(=O)n2[C@H]1CC[C@H](OCC(N)=O)CC1,9.02 ×10⁻⁶ cm/s
4,COc1ncc(-c2cc3c(C)nc(N)nc3n([C@H]3CC[C@H](OCC(N)=O)CC3)c2=O)cc1F,26.2 ×10⁻⁶ cm/s
5,COc1ncc(-c2cc3c(C)nc(N)nc3n([C@H]3CC[C@@H](OCC(N)=O)CC3)c2=O)cc1F,26.2 ×10⁻⁶ cm/s
6,Cc1nc(N)nc2c1cc(-c1cnc3ccccc3c1)c(=O)n2[C@H]1CC[C@@H](OCC(N)=O)CC1,4.57 ×10⁻⁶ cm/s
7,Cc1nc(N)nc2c1cc(-c1cnc3ccccc3c1)c(=O)n2[C@H]1CC[C@H](OCO)CC1,19.7 ×10⁻⁶ cm/s
8,Cc1nc(N)nc2c1cc(-c1cn[nH]c1)c(=O)n2[C@H]1CC[C@@H](OCO)CC1,12.6 ×10⁻⁶ cm/s
9,Cc1nc(N)nc2c1cc(-c1cnn(C)c1)c(=O)n2[C@H]1CC[C@@H](OCO)CC1,23.3 ×10⁻⁶ cm/s
10,COc1ncc(-c2cc3c(C)nc(N)nc3n([C@H]3CC[C@H](OCO)CC3)c2=O)cn1,21.3 ×10⁻⁶ cm/s

# The next lines start with the values.
row,Papp,SMILES
1,30.3 ×10⁻⁶ cm/s,COc1ccc(-c2cc3c(C)nc(N)nc3n([C@H]3CC[C@@H](OCC(N)=O)CC3)c2=O)cn1
2,4.58 ×10⁻⁶ cm/s,COc1ccc(-c2cc3c(C)nc(N)nc3n([C@H]3CC[C@H](OCC(N)=O)CC3)c2=O)cn1
3,0.295 ×10⁻⁶ cm/s,COc1ccc(-c2cc3c(C)nc(N)nc3n([C@H]3CC[C@H](OCC(=O)O)CC3)c2=O)cn1
4,30.1 ×10⁻⁶ cm/s,COc1ncc(-c2cc3c(C)nc(N)nc3n([C@H]3CC[C@@H](OCC(N)=O)CC3)c2=O)cn1
5,29.8 ×10⁻⁶ cm/s,COc1ncc(-c2cc3c(C)nc(N)nc3n([C@H]3CC[C@H](OCC(N)=O)CC3)c2=O)cn1

# Test system: Plasma
# Assay: Drug metabolism in human plasma assessed as formation of 2-((trans)-4-(2-amino-6-(6-methoxypyridin-3-yl)-4-methyl-7-oxopyrido[2,3-d]pyrimidin-8(7H)-yl)cyclohexyloxy)acetic acid at 8 mg, po qd for 21 days by HPLC analysis
# Format: ADME, organism-based
# Conditions: in vivo, 504 h
# Outline: as §1
row,Drug metabolism,SMILES
1,Active,COc1ccc(-c2cc3c(C)nc(N)nc3n([C@H]3CC[C@H](OCCO)CC3)c2=O)cn1 [PF-04691502]
